Most compounds without a hit are left out; they make up all but 5.4% or so of the library.
PostGolgi yeast – growth inhibition of a yeast mutant, post-Golgi transport screen. inhibition, % at 10 µM. post-Golgi transport phenotypic cell assay. 98,000 compounds, 0.9% hits;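 also: yeast cells grown in 1536-well plates; yeast grown about 18 h at 30C before absorbance read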
tolC growth inh – blocks growth of E. coli BW25113 tolC mutant | 65,000 compounds, 2.2% hits | growth inhibition, % at 10 µM (by protocol) | OD615 | AID 573;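 active = growth inhibition at or above a cutoff equal to the mean over every tested compound plus 3 SD, cut at about 60% in these data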;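 also: growth measured after 20 h incubation at 37 °C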
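Test system: E. coli BW25113 ΔtolC::kan bacteria; incubation: 37 °C, 20 h exposure; medium: LB broth supplemented with 50 µg/mL kanamycin; read-out basis: percent growth inhibition; signal: A615 absorbance measurement; compound: 10 µM final, single dose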
PostGolgi ctrl – inhibits growth of the yeast control strain. inhibition, % at 10 µM. efflux-deficient yeast background strain, growth absorbance A615, 16 h. 98,000 compounds, 5% hits
PLAP activator – activators of human placental alkaline phosphatase; purified PLAP enzyme, luminescent substrate read-out; active compounds read high; AID 696; activation fold at 20 µM; 96,000 compounds, 1.2% hits; P05187; in the data active = activation fold above about 2
Target sequence (P05187 whole entry, looked up): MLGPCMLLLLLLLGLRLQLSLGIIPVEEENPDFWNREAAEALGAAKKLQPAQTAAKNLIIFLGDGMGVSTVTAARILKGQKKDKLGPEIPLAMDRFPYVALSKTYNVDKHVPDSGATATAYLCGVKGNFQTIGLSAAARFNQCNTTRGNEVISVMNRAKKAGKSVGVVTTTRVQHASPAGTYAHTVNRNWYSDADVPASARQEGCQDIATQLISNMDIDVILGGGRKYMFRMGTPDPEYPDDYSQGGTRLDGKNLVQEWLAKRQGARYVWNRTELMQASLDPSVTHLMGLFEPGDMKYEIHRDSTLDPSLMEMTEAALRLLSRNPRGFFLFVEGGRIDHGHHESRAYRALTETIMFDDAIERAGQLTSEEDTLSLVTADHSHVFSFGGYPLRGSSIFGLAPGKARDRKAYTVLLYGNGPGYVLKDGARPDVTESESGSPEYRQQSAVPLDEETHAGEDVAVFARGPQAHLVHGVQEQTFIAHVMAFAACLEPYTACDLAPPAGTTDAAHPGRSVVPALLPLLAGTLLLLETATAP
Ecoli WT expand – E. coli BW25113 growth inhibition, expanded screen | AID 710 | 98,000 compounds, 0.15% hits | OD600 absorbance | growth inhibition, % at 100 µM;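 active = growth inhibition above about 50% at one test dose, limit read from the data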;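 also: growth measured after 20 h incubation at 37 °C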
HePTP inh – blocks human HePTP tyrosine phosphatase; recombinant HePTP phosphatase activity, OD absorbance; 110,000 compounds, 0.64% hits; P35236; inhibition, % at 20 µM; AID 521; in the data active = inhibition above about 50%;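 also: plate controls were vehicle for no effect and reference inhibitor for full effect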
An asterisk follows results filed as active; / = no result given. Rule as the data show it, unless noted: active = inhibition above about 30%; inactive = the rest.

SMILES	PostGolgi yeast	tolC growth inh	PostGolgi ctrl	PLAP activator	Ecoli WT expand	HePTP inh
NC(=O)c1ccc(NC(=O)Nc2cccc3ccccc23)cc1	/	/	/	/	/	10
CCCNC(=O)c1ccccc1NC(=O)c1ccc(CSc2ccccc2)cc1	12	/	80*	1.1	-3	/
COc1cc(C(=O)Nc2nc(-c3cccs3)cs2)cc(OC)c1OC	25	69*	48*	0.8	0	3
COC(=O)C1=C(C(=O)OC)SC(=C2C(=S)C(C)(C)N(C(=O)c3cccc(C)c3)c3ccc(OC)cc32)S1	/	/	/	/	/	3
O=C(CSc1nc2ccccc2o1)Nc1ccccc1N1CCCCCC1	3	73*	21	1	-5	12
CCOC(=O)C1=C(C)NC(C)=C(C(=O)OCC)C1c1cccs1	/	/	/	/	/	-9
Cc1ccc(C(=O)Nc2ccc(S(=O)(=O)N3CCc4ccccc43)cc2)o1	7	55	24	0.8	-10	3
O=C(NCCOc1ccccc1)C1CCCN1C(=O)c1cccs1 (stereo not given)	2	-3	34*	/	4	12
O/N=C(\c1ccc(Cl)cc1)c1cc2ccccc2o1	15	98*	34*	1	-3	4
N#C/C(=C/c1ccc([N+](=O)[O-])o1)C(=O)Nc1cccc(Br)c1	/	/	/	/	/	87*
O=[N+]([O-])c1ccc(N2CCN(S(=O)(=O)c3ccc(Cl)cc3)CC2)cc1NCc1cccnc1	71*	/	11	1.2	-9	/
Cc1cc(N)ccc1N1CCCC1	-3	/	15	1.1	-7	/
COc1ccc(N(CC(=O)O)S(=O)(=O)c2ccccc2)cc1	/	/	/	/	/	4
Clc1cccc(Cl)c1/C=C/c1nc2ccccc2[nH]1	8	/	66*	0.9	-5	/
Cc1cccc(-n2ncc3c(N4CCC(C)CC4)ncnc32)c1	44*	94*	45*	1.6	-2	5
CCOC(=O)c1[nH]c2ccc(F)cc2c1NC(=O)CN1CCN(C/C=C/c2ccccc2)CC1	-3	98*	12	1.4	0	3
COc1ccc(-n2c(Cc3cccn3C)nnc2SCC(=O)Nc2ccc(C)c(Cl)c2)cc1	1	75*	30	1.4	-18	3
Cc1cc(F)ccc1S(=O)(=O)Nc1ccccc1C(=O)Nc1ccccc1N1CCOCC1	-18	/	19	1.2	-18	/
COc1ccc(CNC(=O)c2cccc([N+](=O)[O-])c2)cc1	/	/	/	/	/	2
Cc1nn2c(C(F)(F)F)cc(-c3ccc(Cl)cc3)nc2c1C(=O)NCc1ccco1	/	/	/	/	/	1
Cc1cccnc1N1C(=O)C2C3c4ccccc4C(c4ccccc43)C2C1=O (stereo not given)	/	/	/	/	/	-17
COCCn1nnnc1CN1CCC(O)(c2cccc(C(F)(F)F)c2)CC1	8	-11	3	1.1	-8	-4
Cc1ccc(C(=O)CSC2=NC(N)=C(C#N)C3(CCCCC3)C2C(N)=O)cc1 (stereo not given)	3	18	1	1.3	-4	3
C=CCSc1nccc(-c2nn(-c3ccc(C)cc3)ccc2=O)n1	2	/	34*	1.3	-20	/
O=C(CSCc1cccc(Br)c1)NC1CCCCC1	/	/	/	/	/	-4
SMILES	PostGolgi yeast	tolC growth inh	PostGolgi ctrl	PLAP activator	Ecoli WT expand	HePTP inh
COc1cc2c(cc1NC(=O)CSc1nnc(COc3ccc(Cl)cc3)n1C)oc1ccccc12	2	/	35*	1.1	-12	/
CCN(CC)S(=O)(=O)c1ccc(NC2CCCc3ccccc32)nc1 (stereo not given)	4	16	48*	/	-10	3
C=CCNC(=O)CN(c1ccc(Br)cc1)S(C)(=O)=O	/	/	/	/	/	0
CC(NC(=O)Cc1cccs1)c1ccc2c(c1)OCO2 (stereo not given)	12	0	37*	0.8	9	12
CCOC(=O)c1cc(-c2ccc(Cl)cc2)nc2c1c(C)nn2CCC#N	3	/	15	1	-5	/
O=C(CN(c1cccc(Br)c1)S(=O)(=O)c1ccccc1)Nc1ccc(Cl)cc1	/	/	/	/	/	-6
CCOC(=O)C1=C(C)N=c2s/c(=C\c3ccc(C(=O)O)cc3)c(=O)n2C1c1ccc(OC)cc1 (stereo not given)	/	/	/	/	/	8
COc1ccc(C)cc1NC(=O)CN1CCN(c2ccccc2F)CC1	0	27	38*	1.4	-5	44
CCOC(=O)N1CCC2(CC1)C(C#N)=C(N)Oc1c2c(C)nn1-c1cccc(Cl)c1	-7	0	31*	1.4	1	-4
CC(C)(C)c1nc(SCC(=O)Nc2nc3c(s2)CCCC3)c2ccccc2n1	-8	/	34*	1.3	-15	/
CC(C)Cc1cc(C(=O)Nc2sc3c(c2C#N)CCCC3)no1	-1	79*	9	1.2	-2	0
O=C(NCC1(c2ccccc2)CCOCC1)c1cccc(Cl)c1	/	/	/	/	/	6
Cn1ncc(C#N)c1/N=C/N(Cc1ccccc1)Cc1ccccc1	2	99*	35*	0.8	-4	4
COc1ccc(Cn2c(SCc3cc(C)ccc3C)nc3cc(OC)c(OC)cc3c2=N)cc1	76*	/	63*	1.2	6	/
Cc1ccc(C)c2[nH]c(=O)c(CCNC(=O)c3ccc(Br)o3)cc12	/	3	/	/	/	-17
Nc1ncnc2nc(Sc3ccc(Cl)cc3)[nH]c12	-2	4	2	1	8	12
CCCCN(CC)C(=O)Cc1c(C(=O)O)[nH]c2ccc(Cl)cc12	3	40	32*	1.1	-9	9
O=C(N/N=C/c1ccc(Br)cc1)c1ccccc1-n1cccc1	-1	/	31*	1	-4	/
COc1ccc(C(=O)N2CCN(Cc3ccc(C)cc3C)CC2)cc1	/	/	/	/	/	9
COc1ccccc1NC(=O)CSc1nc(O)cc(=O)n1-c1ccccc1OC	-3	2	35*	1.3	-11	8
Oc1c(C(c2cccs2)N2CCOCC2)sc2ncnn12 (stereo not given)	-1	-4	-3	0.9	3	0
C=CCN1C(=O)/C(=C\c2ccc(OC)c3ccccc23)C(=O)NC1=S	/	/	/	/	/	-11
O=C(Nc1ccc(Br)c(Cl)c1)c1ccco1	27	100*	12	0.9	5	-4
Cc1cc(Nc2ccccc2)n(-c2nc3ccccc3[nH]2)n1	3	95*	41*	1.1	-10	-9
O=C(CCCc1nc(-c2ccc(Cl)cc2)no1)Nc1cccnc1	54*	27	88*	0.7	9	4
COc1cc2oc(=O)c3c(c2cc1Cl)CCCC3	/	/	/	/	/	-2
Cc1ccc(S(=O)(=O)N(CCC#N)CCN2CCCC2)cc1	6	-8	30*	1.5	-4	-4
COc1cccc(N(C(=O)c2ccco2)C(C(=O)NC2CCCC2)c2cccnc2)c1 (stereo not given)	4	-17	9	1.7	0	12
Cc1nc2cc(-c3cccc(F)c3)nn2c(C)c1CCC(=O)NC(C)CCc1ccco1 (stereo not given)	41*	27	30	1.6	-3	9
